From PubChem
DENV2 CPE rescue: inhibitors of DENV2 cytopathic effect, primary screen, cell-based, plate reader, single concentration. DENV2-infected cells, cytopathic effect rescue. CPE inhibition, % at 9.99 µM. 1.7% of 350,000 active. AID 651640, 2012; in the data active means CPE inhibition above about 20%, passing the limit was not always enough; inconclusive means no clear call, values can overlap the other calls; tested in BHK-21 cells;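 further: 0% = median of neutral control wells and 100% = median of positive control wells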
FGF22 binding: binders of human FGF22 protein, primary screen, FGF22 synaptogenesis inhibitor project, biophysical, thermal shift, single point; Fibroblast growth factor 22 (Homo sapiens), Q9HCT0; recombinant FGF22 thermal shift, SYPRO orange fluorescence; percent of sucrose octasulfate shift, DMSO zero; activity (Tm shift, normalised), % at 9.99 µM; 1.5% of 340,000 active;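 active means mean Tm shift, scaled 0 neutral to 100 positive control, at about 1.3% or above, every replicate too, limit read from the data; inconclusive means no clear call, values can overlap the other calls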
Target sequence (Q9HCT0 whole entry, looked up): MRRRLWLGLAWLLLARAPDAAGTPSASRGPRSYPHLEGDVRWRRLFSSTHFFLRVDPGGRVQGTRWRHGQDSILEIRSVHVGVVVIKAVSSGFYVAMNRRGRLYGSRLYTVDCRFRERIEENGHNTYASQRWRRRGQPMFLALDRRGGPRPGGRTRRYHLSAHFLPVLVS
ARNT TACC3 PPI: disruptors of ARNT/TACC3 protein interaction, primary screen, biochemical, AlphaScreen, single concentration | Transforming acidic coiled-coil-containing protein 3 (Homo sapiens), Q9Y6A5 | AlphaScreen His-ARNT PAS-B/GST-TACC3 binding, luminescence; TACC3 fragment carries E629A point mutation | inhibition, % at 9.99 µM | 0.66% of 390,000 active;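 active means mean inhibition of replicates at least 50% and at least half of replicates each reaching 50%; inconclusive means half or more replicates reach 50% but mean below 50%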;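 further: 0% = complete ARNT plus TACC3 wells and 100% = ARNT alone without TACC3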
FN deposition inh: inhibitors of fibronectin matrix deposition, primary screen, AH1F cells, Alexa488-fibronectin fluorescence, plate reader; AH1F fibroblasts, overnight; 0.086% of 350,000 active; inhibition, % at 12.6 µM;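 active means mean inhibition across replicates of 30% or more, regardless of how many single replicates reach that level; inconclusive means mean under 30% yet at least half of replicates reach 30%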;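 further: positive control wells lacked labelled fibronectin entirely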
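Material – AH1F fibroblast monolayer, labelled fibronectin deposition · Reagent – labelled fibronectin 24 nM · Timing – 1 h adhesion, overnight exposure · Measured by – fluorescence at 485 nm excitation, 525 nm emission · Read-out – inhibition of fibronectin deposition signal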
SIRT5 inh: SIRT5 desuccinylase inhibitors, primary screen, biochemical, fluorescence imaging, single point, set 5. Purified SirT5, succinyl-peptide AMC, trypsin-coupled fluorescence. NAD-dependent protein deacylase sirtuin-5, mitochondrial (Homo sapiens), Q9NXA8. inhibition, % at 15 µM. AID 652115, 2013. 1.1% of 330,000 active; in the data active means inhibition above about 15%; inconclusive means no clear call, values can overlap the other calls
Target sequence (Q9NXA8 whole entry, looked up): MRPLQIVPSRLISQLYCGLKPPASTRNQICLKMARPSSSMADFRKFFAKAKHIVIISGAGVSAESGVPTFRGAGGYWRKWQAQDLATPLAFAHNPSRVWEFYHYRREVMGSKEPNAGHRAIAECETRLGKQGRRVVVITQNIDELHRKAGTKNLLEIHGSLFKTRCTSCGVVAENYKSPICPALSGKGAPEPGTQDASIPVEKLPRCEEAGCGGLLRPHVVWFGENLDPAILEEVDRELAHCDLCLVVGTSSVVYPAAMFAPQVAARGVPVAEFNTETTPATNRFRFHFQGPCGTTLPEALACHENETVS
Xi reactivation: activators of inactive X chromosome reactivation, primary screen, imaging, XiGFP fibroblasts, GFP high-content imaging, set 2. XiGFP mouse fibroblasts, % GFP-positive cells imaging, 3 d; cells co-treated with 5-aza-dC sensitizer; scaled so ellipticine positive control = 100%. activation, % at 7.58 µM. 0.055% of 360,000 active. AID 743238, 2013;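 active means mean normalized replicate activation at least 10% and every replicate at or above 10%; inconclusive means only one of the two criteria met; inactive means mean below 10% and not all replicates reach 10%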;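 further: 0% = median of on-plate neutral control wells and 100% = ellipticine 6 µM median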
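Material: XiGFP fibroblasts, SV40-immortalized. Buffer or medium: DMEM plus 5-aza-dC sensitizer. Compound: single concentration per compound, delivered by pin transfer. Times: 3 days compound exposure. Controls: ellipticine 6 µM.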
The depositor's hits bear a star; u = inconclusive; x = no result shown; + = active, no number. A selection: hits, their analogues and other compounds. The true share with any hit is near 3.8%.

SMILES | DENV2 CPE rescue | FGF22 binding | ARNT TACC3 PPI | FN deposition inh | SIRT5 inh | Xi reactivation
O=C(C[C@H]1CC[C@@H]2[C@H](COC[C@H](O)CN2S(=O)(=O)c2ccccc2)O1)NCCN1CCCC1 | 28* | x | x | -6 | 3 | 0
Cc1oc(-c2cccs2)nc1CN1CCN(CCC(C)C)C(CCO)C1 (stereo not given) | 4 | 0 | x | -11 | 17* | 0
O=C(N[C@@H]1c2ccccc2CC[C@@H]1OCc1ccccc1)c1ccc(C(F)(F)F)cc1 | 69* | 0 | -8 | x | -4 | 1
COc1ccc(NC(=O)N(C)C[C@@H]2Oc3cc(C#CCC(C)C)ccc3S(=O)(=O)N([C@@H](C)CO)C[C@@H]2C)cc1 | 4 | 0 | 5 | x | 29* | 1
CC(C)(C)NC(=O)CCN(/N=C/c1ccncc1)C1=NS(=O)(=O)c2ccccc21 | -2 | 0 | 63* | 1 | 3 | 0
Cc1ccc(C(=O)COC(=O)c2ccc3c(c2)C(=O)N(c2cccc4ncccc24)C3=O)cc1 | -2 | 0 | 5 | x | 18* | 0
C[C@H]1CN([C@@H](C)CO)C(=O)c2ccccc2-c2ccccc2CO[C@@H]1CN(C)Cc1ccc(C(F)(F)F)cc1 | -2 | 0 | x | -5 | 16* | -1
CCC(=O)N(C)C[C@@H]1Oc2ncc(/C=C/c3ccccc3)cc2C(=O)N([C@@H](C)CO)C[C@@H]1C | -10 | 0 | 1 | 1 | -13 | 0
C[C@@H]1CN([C@H](C)CO)C(=O)c2cc(N(C)C)ccc2O[C@H]1CN(C)C(=O)NC1CCCCC1 | -6 | 0 | -7 | x | -9 | 0
C[C@H](CO)N1C[C@H](C)[C@@H](CN(C)Cc2ccc(C(=O)Nc3ccccc3N)cc2)Oc2ccc(NC(=O)NC3CCCCC3)cc2CC1=O | -5 | 0 | -4 | x | 3 | -1
O=C(Nc1ccc(F)cc1)N1CC(=O)N2[C@H](CO)[C@H](c3ccc(C#CC4CC4)cc3)[C@H]2C1 | 35* | x | x | x | 1 | 0
O=C(CN1CCN(C(=O)C2CCC2)CC1)Nc1ccc(F)cc1 | 32* | 0 | -13 | -1 | -2 | 0
COc1cc(OC)cc(-c2c(-c3cccs3)c3cc(Br)ccc3n2C)c1 | -23 | 0 | -12 | -10 | 3 | 0
O=S(=O)(c1cccc(F)c1)N1CCN(C(=S)NCC2CCCO2)CC1 (stereo not given) | -7 | 0 | -2 | 3 | 0 | 0
CCN1CCN(CC(=O)N2N=C(c3cccs3)CC2c2ccc(C)cc2)C(=O)C1=O (stereo not given) | x | 0 | -6 | -1 | 2 | 0
C[C@@H]1CN([C@H](C)CO)C(=O)c2cccc(NC(=O)C3CCCCC3)c2O[C@@H]1CN(C)C(=O)Nc1ccc(C(F)(F)F)cc1 | 2 | 0 | 5 | x | 1 | 0
C[C@H](CO)N1C[C@H](C)[C@@H](CN(C)C(=O)Nc2ccc(F)cc2)Oc2ccc(NC(=O)c3ccncc3)cc2C1=O | -6 | 0 | -11 | -11 | 2 | 0
CC(OC(=O)C1=Cc2ccccc2OC1)C(=O)NCC1CCCO1 (stereo not given) | 6 | 1.9* | 5 | 1 | 12 | 1
COc1cc(OC)cc(C(=O)Nc2ccc(N3CCN(C(=O)c4cccs4)CC3)cc2)c1 | 53* | 0 | -4 | x | 0 | 1
CC1(C)OC(=O)C=C[C@]2(C)[C@H]3CC[C@@]4(C)[C@H](c5ccoc5)OC(=O)[C@H]5O[C@]54[C@]3(C)C(=O)C[C@@H]12 | x | 17* | -4 | -5 | x | 0
COc1ccc(S(=O)(=O)Nc2ccc3c(c2)CC(=O)N([C@H](C)CO)C[C@H](C)[C@@H](CN(C)Cc2ccc(Oc4ccccc4)cc2)O3)cc1 | 2 | -1 | 5 | x | 2 | 1
COc1ccc(NC(=O)Nc2ccc3c(c2)C(=O)N([C@H](C)CO)C[C@@H](C)[C@H](CN(C)S(=O)(=O)c2ccc(F)cc2)OCCCC[C@H](C)O3)cc1 | -4 | 0 | 16 | 6 | 9 | 0
CCCC(=O)Nc1ccc2c(c1)C(=O)N(C)[C@H]1CC[C@H](CC(=O)N3CCc4ccccc4C3)O[C@H]1CO2 | -3 | 0 | 8 | -7 | x | 0
Cc1ccc(S(=O)(=O)N(C)C[C@@H]2OCCCC[C@H](C)Oc3ccc(NC(=O)Nc4cccc5ccccc45)cc3C(=O)N([C@H](C)CO)C[C@@H]2C)cc1 | u | 0 | 22 | 11 | -2 | 0
O=C(Nc1ccccc1)N1CCCCN2[C@@H](CO)[C@@H](c3ccc(C#CC4CC4)cc3)[C@@H]2C1 | -10 | 0 | 18 | x | 5 | 0
SMILES | DENV2 CPE rescue | FGF22 binding | ARNT TACC3 PPI | FN deposition inh | SIRT5 inh | Xi reactivation
COc1ccc(NC(=O)N(C)C[C@@H]2OCCCC[C@H](C)Oc3ccc(NS(C)(=O)=O)cc3C(=O)N([C@@H](C)CO)C[C@@H]2C)cc1 | x | 1 | -4 | x | 0 | 0
CC(NC(=O)COC(=O)/C=C/c1ccc(Cl)cc1)c1ccccc1 (stereo not given) | 5 | 44* | -3 | -18 | -1 | 0
C=CCc1ccc(OCCCNCc2ccccc2)c(OC)c1 | 43* | 0 | 3 | 1 | -3 | 0
C[C@@]12C(=O)Nc3ccc(Cl)cc3C(=O)N1[C@H]1c3cc(Cl)ccc3OC[C@@H]1[C@@H]2c1ccccc1 | x | 0 | -2 | 3 | x | 0
Cc1noc(C)c1NC(=O)Nc1ccc2c(c1)CC(=O)N([C@H](C)CO)C[C@@H](C)[C@H](CN(C)Cc1ccc(C(F)(F)F)cc1)O2 | 9 | 0 | -5 | 5 | 13 | 0
Cc1ccccc1NC(=S)N(Cc1ccccn1)Cc1ccccc1Cl | 2 | 0 | -17 | x | -2 | 0
CN1C[C@@H]2[C@@H]3C(=O)N(Cc4ccccc4)C(=O)[C@@H]3[C@](C)(C1=O)N2C(=O)c1ccc(C(F)(F)F)cc1 | 12 | 0 | x | 7 | -4 | 0
N[C@@H](C(=O)N[C@@H]1C(=O)N2C(C(=O)O)=C(Cl)CS[C@H]12)c1ccccc1 | 8 | 0 | 40* | 5 | 0 | 0
COc1cccc(CN2CCN(C(=O)c3ccc(-c4ccccc4)cc3)CC2)c1OC | 2 | 0 | x | 32* | -2 | 0
Cc1[nH][nH]c(=O)c1C(c1cc(Br)ccc1O)c1c(C)[nH][nH]c1=O | -7 | 0 | + | 4 | 1 | 0
C[C@@H]1CN([C@@H](C)CO)S(=O)(=O)c2ccc(-c3cccnc3)cc2O[C@H]1CN(C)C(=O)C1CCC1 | u | 0 | 6 | -2 | -5 | 0
O=c1c2cc(F)ccc2sn1-c1ccccc1Cl | -3 | 0 | x | 41* | -2 | 4
N#CCCN(C(=O)COC(=O)c1cc(=O)c2ccccc2o1)c1ccccc1 | 14 | x | -1 | 2 | -19 | 0
O=C(C[C@@H]1CC[C@H]2[C@@H](COC[C@H](O)CN2Cc2nccs2)O1)NCc1ccc(Oc2ccccc2)cc1 | 2 | 0 | -7 | -11 | 0 | 0
COc1cccc(-c2coc3c(C)c4oc(=O)c(CCC(=O)O)c(C)c4cc23)c1 | 16 | -1 | 62* | -3 | 14 | 0
